According to ChEMBL document CHEMBL1129425, “New potent antihyperglycemic agents in db/db mice: synthesis and structure-activity relationship studies of (4-substituted benzyl) (trifluoromethyl)pyrazoles and -pyrazolones” (1996):

Legend:
Assay type in all cases: functional
[1] = tested on: Mus musculus; experiment: Percent change in the plasma glucose concentration of drug -treated db/db mice ([…], perorally) relative to vehicle at the dose 2 mg/kg; conditions: route oral
[2] = tested on: Mus musculus; experiment: Percent change in the plasma glucose concentration of drug-treated db/db mice ([…], perorally) relative to vehicle at the dose 20 mg/kg.; conditions: route oral
In short: (§1)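 Oral dosing of db/db mice once daily for 3 days, fed ad libitum. On day 4, food was withdrawn and a fourth dose given, then mice were fasted. After 4 h, mice were anesthetized with halothane and decapitated, and blood was collected into fluoride tubes. Plasma glucose was measured on an autoanalyzer and reported as mean ± SE percent change versus vehicle controls. […]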

[3] = tested on: Mus musculus; experiment: Percent change in the plasma glucose concentration of drug-treated db/db mice (4-6 mice, perorally) relative to vehicle at the dose 5 mg/kg.; conditions: route oral; in short: as §1
[4] = tested on: Mus musculus; experiment: Percent change in the plasma glucose concentration of drug -treated db/db mice ([…], perorally) relative to vehicle at the dose 0.5 mg/kg; conditions: route oral; in short: as §1
[5] = tested on: Mus musculus; experiment: Percent change in the plasma glucose concentration of drug -treated db/db mice ([…], perorally) relative to vehicle at the dose 100 mg/kg; conditions: route oral
[6] = species on record: Mus musculus; experiment: Percent change in the plasma glucose concentration of drug -treated db/db mice ([…], perorally) relative to vehicle (dose not specified)
[7] = tested on: Mus musculus; experiment: Concentration required to cause significant reduction in plasma glucose when administered orally in mice.; conditions: po
[8] = tested on: Mus musculus; experiment: Percent change in the plasma glucose concentration of drug -treated db/db mice (4-6 mice, perorally) relative to vehicle at the dose mg/kg; in short: as §1
[9] = tested on: Mus musculus; experiment: Percent change in the plasma glucose concentration of drug -treated db/db mice (4-6 mice, perorally) relative to vehicle at the dose 120 mg/kg; conditions: route oral; in short: as §1

| SMILES | Change [2] [%] | Change [3] [%] | also measured |
| --- | --- | --- | --- |
| COc1nn(C)c(C(F)(F)F)c1Cc1ccc(SC)cc1 | -49 | -41 | Change [1]: -20% |
| CCOc1c(Cc2ccc(SC)cc2)c(C(F)(F)F)nn1CC |  | -23 |  |
| CCc1ccc(Cc2c(C(F)(F)F)n[nH]c2O)cc1 |  | -39 | Change [4]: -11%; Change [1]: -28% |
| COc1[nH]nc(C(F)(F)F)c1Cc1ccc(SC)cc1 | -57 |  | Change [1]: -16% |
| C/C(=N\O)c1ccc(Cc2c(C(F)(F)F)n[nH]c2O)cc1 |  | -28 |  |
| CCCc1ccc(Cc2c(C(F)(F)F)n[nH]c2O)cc1 | -44 |  |  |
| CSc1ccc(Cc2c(C)n[nH]c2O)cc1 | -36 |  | Change [5]: -39% |
| Oc1[nH]nc(C(F)(F)F)c1Cc1ccc(Cl)cc1 |  | -6 |  |
| CCCCOc1nn(CCCC)c(C(F)(F)F)c1Cc1ccc(CC)cc1 | -3 |  |  |
| CCc1ccc(Cc2c(OC)nn(C)c2C(F)(F)F)cc1 |  | -38 |  |
| CSc1ccc(Cc2c(C(F)(F)F)[nH]n(Cc3ccccc3)c2=O)cc1 | 10 |  |  |
| CC(=O)c1ccc(Cc2c(C(F)(F)F)n[nH]c2O)cc1 |  | -19 |  |
| CC(O)c1ccc(Cc2c(C(F)(F)F)n[nH]c2O)cc1 (configuration not stated) |  | -18 |  |
| Oc1[nH]nc(C(F)(F)F)c1Cc1ccc(I)cc1 | -48 |  |  |
| CCCCCCc1ccc(Cc2c(C(F)(F)F)n[nH]c2O)cc1 | 5 |  |  |
| CCOc1nn(CC)c(C(F)(F)F)c1Cc1ccc(SC)cc1 |  | 5 |  |
| Oc1[nH]nc(C(F)(F)F)c1Cc1ccc(F)cc1 | -20 | -3 |  |
| CCSc1ccc(Cc2c(C(F)(F)F)n[nH]c2O)cc1 | -38 | -25 | Change [1]: -23% |
| CSc1ccc(CC2(C)C(=O)N(C)N=C2C(F)(F)F)cc1 (configuration not stated) | 6 |  |  |
| Oc1[nH]nc(C(F)(F)F)c1Cc1ccc(C(F)(C(F)(F)F)C(F)(F)F)cc1 | 1 |  |  |
| CSc1ccc(Cc2c(C(F)(F)F)[nH]n(C)c2=O)cc1 |  | -11 | Change [6]: -40% |
| CC(C)(C)c1ccc(Cc2c(C(F)(F)F)n[nH]c2O)cc1 | -7 |  |  |
| COc1ccc(Cc2c(C(F)(F)F)n[nH]c2O)cc1 |  | -22 |  |

| SMILES | Change [2] [%] | Change [3] [%] | also measured |
| --- | --- | --- | --- |
| CC(C)Sc1ccc(Cc2c(C(F)(F)F)n[nH]c2O)cc1 | -32 |  |  |
| C[S+]([O-])c1ccc(Cc2c(C(F)(F)F)n[nH]c2O)cc1 (configuration not stated) |  | -33 | Change [1]: -25% |
| Oc1[nH]nc(C(F)(F)F)c1Cc1ccc(OC(F)(F)F)cc1 |  | -4 |  |
| CS(=O)(=O)c1ccc(Cc2c(C(F)(F)F)n[nH]c2O)cc1 |  | 2 |  |
| CSc1ccc(Cc2c(C(F)(F)F)n[nH]c2O)cc1 | -57 | -43 | ED50 [7]: 9.85 mg/kg; Change [4]: -13%; Change [5]: -68%; Change [1]: -29% |
| CSc1ccc(Cc2c(C(F)(F)F)n(C)n(C)c2=O)cc1 | -6 |  |  |
| Oc1[nH]nc(C(F)(F)F)c1Cc1ccc2ccccc2c1 | -45 |  |  |
| CSc1ccc(Cc2c(C(F)(F)F)n(C)[nH]c2=O)cc1 | -29 | -7 |  |
| CCCCc1ccc(Cc2c(C(F)(F)F)n[nH]c2O)cc1 |  | -7 |  |
| CC(C)(C)C(=O)c1ccc(Cc2c(C(F)(F)F)n[nH]c2O)cc1 |  |  | Change [8]: -23% |
| CC(C)c1ccc(Cc2c(C(F)(F)F)n[nH]c2O)cc1 |  | -17 |  |
| Cc1ccc(Cc2c(C(F)(F)F)n[nH]c2O)cc1 | -36 |  |  |
| CCCCOc1[nH]nc(C(F)(F)F)c1Cc1ccc(CC)cc1 | -34 |  |  |
| Oc1[nH]nc(C(F)(F)F)c1Cc1ccccc1 |  |  | Change [5]: -33% |
| Oc1[nH]nc(C(F)(F)F)c1Cc1ccc(Br)cc1 | -47 | -24 | Change [1]: -5% |
| Oc1[nH]nc(C(F)(F)F)c1Cc1ccc(C(F)(F)F)cc1 |  | -15 |  |
| CSc1ccc(CC2(C)C(=O)NN=C2C(F)(F)F)cc1 (configuration not stated) | -9 |  |  |
| Oc1[nH]nc(C(F)(F)F)c1Cc1ccc(SC(F)(F)F)cc1 | -15 | 5 |  |
| CSc1ccc(Cc2c(C(F)(F)F)n[nH]c2OC(C)C)cc1 | -40 |  |  |
| CCc1ccc(Cc2c(C(F)(F)F)n[nH]c2OC)cc1 |  | -36 |  |
| COc1c(Cc2ccc(SC)cc2)c(C(F)(F)F)nn1C |  | -39 |  |
| CCCCSc1ccc(Cc2c(C(F)(F)F)n[nH]c2O)cc1 | -3 |  |  |
| CCNc1ccc(Cc2c(C(F)(F)F)n[nH]c2O)cc1 |  | -11 | Change [9]: -61% |
